Structures are written as SMILES. Among all 2,500 compounds or so, about 1,200 (48%) were called active. So high a share suggests a set chosen from earlier hits. Some of the results follow. Values without a mark were called inactive.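 The calls were made as follows: active = mean activation above the low control average plus 3 SD, as set in the primary screen (cut at about 12% in these data); inactive = the rest.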

The target of the experiment is Troponin I, cardiac muscle (Homo sapiens) + Troponin T, cardiac muscle (Homo sapiens) + Troponin C, slow skeletal and cardiac muscles (Homo sapiens) (UniProt P19429+P45379+P63316). Briefly: calcium sensitizers of cardiac thin filaments – biochemical, IANBD-TnC fluorescence, triplicate, confirmation (AID 504383).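 Also: 0% = DMSO at 0.472 mM calcium and 100% = DMSO at 2.9 mM calcium.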 Conditions: IANBD-labeled cardiac RTF, Ca2+ sensitivity fluorescence; at 7.2 µM; hits give high values; scaled from EC20 to saturating calcium; tested at EC20 calcium, 0.472 mM. An outline of the steps:
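Test system: labelled regulated thin filament protein complex. Dosing: single nominal compound dose of 7.2 µM. Benchmarks: EC20 and EC100 calcium wells. Read-out basis: fluorescence gain scaled between EC20 and EC100 calcium controls. Probe or stimulus: submaximal calcium at 0.472 mM (EC20). Technique: fluorescence. Times: 15 min compound exposure, 25 °C.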
Consider `O=C(CNC(=O)c1cccc(Cl)c1)N/N=C/c1cccnc1`, for which the activation is 11%.

In the case of `N=c1oc2c3c4c(cc2cc1C(=O)Nc1ccccc1)CCCN4CCC3`, the activation was 88.7% (active).

On to `Cc1cc(C)n(CC(O)COc2ccccc2)n1` (stereo not given), for which the activation is 6.17%.

As for `Cc1ccc(N2C(=O)C3C(C(=O)c4ccccc4)=NN(c4ccccc4)C3C2=O)cc1` (stereo not given), the activation was 29.5% (active).

As to `C/C(=N/NS(=O)(=O)c1ccccc1)c1ccc(NC(=O)C2CC2)cc1`, the activation is 20.7% (active).

As for `CN1/C(=C\C=C2\N=C(c3ccc(F)cc3)OC2=O)C(C)(C)c2ccccc21`, the activation was 13.9% (active).

As to `O=C(NCC1CCCO1)c1c(O)nc2sccn2c1=O` (stereo not given), the activation is 17.7% (active).

With `CC(C)n1cc(/C=C/c2cc[n+](C)cc2)c2ccccc21`, the activation is 31.7% (active).

Turning to `CCN1C(=O)/C(=C/C=C2/CCCN2C)OC1=S`, the activation was 12.9% (active).

`NC(=O)C1(NC(=O)[C@@H]2CC3(CC(c4cccc(NC(=O)[C@@H]5CCC(=O)N5)c4)=NO3)CN2C(=O)c2ccccc2)CC1` (stereo not given in full): the activation was 9.17%.

For `C/C(=N\NC(=O)c1ccccc1)c1ccc(NC(=O)c2cccs2)cc1`, the activation is 3.16%.

`COCCCN(C(=O)c1cccnc1SC)c1c(N)n(Cc2ccccc2)c(=O)[nH]c1=O`: the activation is 48.1% (active).

With `COc1ccc(CN(Cc2cccn2C)S(=O)(=O)c2ccccc2)cc1`, the activation was 9.11%.

As for `O=C(O)c1ccc(O)c(O)c1`, the activation is 7.5%.

As for `CCOC(=O)C1CCCN(C(=O)C2c3ccccc3Oc3ccccc32)C1` (stereo not given), the activation is -3.14%.

Turning to `Cc1ccc(S(=O)(=O)/N=C2/NC(=O)/C(=C/c3cc([N+](=O)[O-])ccc3O)S2)cc1`, the activation is 4.75%.

On to `Cc1cccc(/C=N/n2c(-c3ccncc3)n[nH]c2=S)c1`, for which the activation was 39.4% (active).

`COc1ccc(CN2CNc3c(c(=O)n(C)c(=O)n3C)C2)cc1`: the activation is 14.9% (active).

Take `CC(C)c1ccc(OCC(=O)NC(Cc2c[nH]c3ccccc23)C(=O)O)cc1` (stereo not given): the activation was 4.54%.

In the case of `CCOC(=O)CCc1c(C)nc(-n2[nH]c(C)c(CCO)c2=O)[nH]c1=O`, the activation is 6.36%.

For `CCOC(=O)c1sc(N)c(C#N)c1COC(=O)CNC(=O)c1cc(OC)c(OC)c(OC)c1`, the activation was 67.4% (active).

With `Nc1c(C(=O)Nc2ccc(S(=O)(=O)N3CCCC3)cc2)sc2nc3ccc(OC(F)(F)F)cc3cc12`, the activation was 11.7% (active).

In the case of `CC(C)(C)C(=O)/C=c1\s/c(=C\c2ccc(-c3ccc([N+](=O)[O-])cc3)o2)c(=O)n1CC(=O)NC(N)=O`, the activation is 46.3% (active).

As for `CC(=O)NCC(O)c1ccc([N+](=O)[O-])cc1` (stereo not given), the activation is 7.74%.

Take `COc1ccc(OC)c(NC(=O)CNC(=O)Cn2c(C)cc3ccccc3c2=O)c1`: the activation is 3680% (active).

For the compound `CC(=O)c1ccc(NC(=O)C2CCCN(S(=O)(=O)c3c(C)[nH]c(=O)[nH]c3=O)C2)cc1` (stereo not given), the activation is 58.6% (active).

Turning to `Cc1ccc(Cl)c(NC(=O)CN(C)CC(=O)Nc2ccc(F)c(F)c2F)c1Cl`, the activation is 2.04%.

With `CCOC(=O)C1=C(C)NC(=O)/C1=C\N(C)C`, the activation was 3.21%.

As to `O=C(O)C1CC(O)CN1C(=O)c1ccco1` (stereo not given), the activation is 5.9%.

As for `Cc1ccc(NC(=O)c2cc(S(=O)(=O)N3CCCCC3)ccc2N2CCOCC2)cc1S(=O)(=O)N(C)C`, the activation was 7.6%.

On to `COc1ccc(CNCc2cccc(Cl)c2)cc1`, for which the activation is 4.73%.

As to `COc1ccc(-n2c(C)cc(/C=C3\SC(=S)NC3=O)c2C)cc1`, the activation is 8.15%.

Consider `CCO[C@@H]1OC(C(=O)O)=C[C@H](c2coc3ccccc3c2=O)[C@H]1CCCO`, for which the activation is 9.42%.

With `CC(C)CC1=NN2C(=N)/C(=C\c3coc4ccccc4c3=O)C(=O)N=C2S1`, the activation is 13.7% (active).

As to `Cc1nn(-c2ccccc2)c(N2CCCC2)c1/C=C1\N=C(c2ccc(OC(C)C)cc2)OC1=O`, the activation is 9.02%.

Take `CN(C)c1ccc(/C=C/C(=O)c2c(O)c3ccccc3oc2=O)cc1`: the activation was 12.3% (active).

Regarding `Cc1ccc2nc(/C(C#N)=C/c3ccc(-c4ccccc4C(=O)O)o3)[nH]c2c1`, the activation was 12.9% (active).

For the compound `O=C(N1CCOCC1)N1CCC(n2nnc3ccccc32)CC1`, the activation was 5.64%.

For `CC(C)(C)c1ccc(C(=O)NC(=S)Nc2ccc(N3CCOCC3)cc2)cc1`, the activation is 0.7%.

With `CCN1C(=O)[C@@H]2[C@@H](c3ccc(-c4cccc(Cl)c4)cc3)N3CCC[C@@]3(C(=O)OC)[C@@H]2C1=O`, the activation is 14% (active).

Turning to `O=C(CSc1ccc(-c2cccs2)nn1)N1CCCCC1`, the activation was 0.96%.

Take `CC(NC(=O)CN1CCC(C(N)=O)CC1)c1ccccc1` (stereo not given): the activation was 5.31%.

On to `O=C(NCC(=O)N(CC1CCCO1)C1(C(=O)NC2CCCCC2)CCCCC1)c1ccccc1` (stereo not given), for which the activation is 8.78%.

As to `O=C(CSc1nncc2ccccc12)Nc1ccc(F)cc1`, the activation is 170% (active).

With `O=C1C(=Cc2ccco2)CCCC1=Cc1ccco1`, the activation was 93.5% (active).

As for `CCOc1ccccc1N1CCN(CC(=O)c2c(N)n(C)c(=O)n(C)c2=O)CC1`, the activation is 14.9% (active).

For `CCN(c1ccc(N=Cc2c(O)n(Cc3ccc(OC)cc3)c(=O)c3ccccc23)cc1)C(C)C`, the activation is 9.81%.

`O=S(=O)(/N=C(/Nc1nc2ccccc2s1)c1ccccc1)c1ccc(F)cc1`: the activation is 11.4%.

Turning to `COc1ccc(OCCNC(=O)c2ccc(C)cc2)cc1`, the activation is 28.4% (active).

`CC1=C(C(=O)OCCCCCl)C(c2cc3c(cc2Br)OCO3)NC(=O)N1` (stereo not given): the activation is 7.44%.

Turning to `O=C(COC(=O)C1(c2ccccc2F)CCCC1)Nc1ncc(C(F)(F)F)cc1Cl`, the activation was 4.8%.

As to `Cc1onc(-c2ccccc2)c1C(=O)Nc1nc(-c2cc(F)ccc2F)cs1`, the activation was -0.1%.

With `O=C(CNCc1cccs1)Nc1ccc(S(=O)(=O)N2CCCCC2)cc1`, the activation was 66.4% (active).

Regarding `Cc1cc2nc3c(=O)[nH]c(=O)[nH]c3nc2c([N+](=O)[O-])c1N`, the activation was 2.96%.

Regarding `COc1ccccc1NS(=O)(=O)c1cc(NC(=O)c2cc3ccccc3oc2=O)ccc1C`, the activation was 72.6% (active).

Consider `Cc1nc([N+](=O)[O-])c(Br)n1CC(=O)c1ccc2ccccc2c1`, for which the activation is 10.5%.

Turning to `CCOC(=O)C1CCCN(C2=NC(=O)/C(=C/c3ccc(N(C)C)cc3)S2)C1` (stereo not given), the activation is 8.97%.

For `Cc1cc(C=C2C(=O)c3ccccc3C2=O)c(C)n1-c1ccccc1`, the activation is 94.4% (active).

On to `Cc1cc(C)n(-c2nc3ccccc3nc2Nc2ccc3[nH]c(=O)[nH]c3c2)n1`, for which the activation was 15.9% (active).

As to `COC(=O)C1=C(O)/C(=C\c2ccc(CNS(=O)(=O)c3ccc(Cl)cc3)o2)N=C1C`, the activation is 9.05%.
